Experimental data published in ChEMBL document CHEMBL1154186, “Synthesis, kinase inhibitory potencies, and in vitro antiproliferative evaluation of new Pim kinase inhibitors” (J Med Chem, 2009).

How the values were obtained:
[1] = target: MAP kinase-interacting serine/threonine-protein kinase 1 (Homo sapiens) (UniProt Q9BUB5); test: Inhibition of MNK1 assessed as residual enzyme activity at 10 uM relative to untreated control
Outline: (§1)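 Assayed with [γ-33P]ATP at 50 µM and 10 mM Mg acetate in 50 mM Tris/HCl pH 7.5, 0.1 mM EGTA, 0.1% 2-mercaptoethanol, 30 min, 21 °C. Phosphoric acid stop, P81 filter capture. ERK2 and Lck are mouse; AMPK is rat. 10 µM compound; % activity remaining relative to control without inhibitor, duplicates.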

[2] = Inhibition of PKA assessed as residual enzyme activity at 10 uM relative to untreated control
Outline: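 PKA (5-20 m-units) was assayed in 8 mM Mops pH 7.5 and 0.2 mM EDTA, with LRRASLG at 300 µM and [γ-33P]ATP at 20 µM plus 10 mM Mg acetate, 30 min at 21 °C, then P81 filter capture. Compound at 10 µM; % residual activity versus uninhibited control, duplicates.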

[3] = Inhibition of PHK assessed as residual enzyme activity at 10 uM relative to untreated control
[4] = target: Mitogen-activated protein kinase 10 (Homo sapiens) (UniProt P53779); test: Inhibition of JNK3 assessed as residual enzyme activity at 10 uM relative to untreated control; outline: as §1
Sequence of Mitogen-activated protein kinase 10 (Homo sapiens) (P53779 whole entry): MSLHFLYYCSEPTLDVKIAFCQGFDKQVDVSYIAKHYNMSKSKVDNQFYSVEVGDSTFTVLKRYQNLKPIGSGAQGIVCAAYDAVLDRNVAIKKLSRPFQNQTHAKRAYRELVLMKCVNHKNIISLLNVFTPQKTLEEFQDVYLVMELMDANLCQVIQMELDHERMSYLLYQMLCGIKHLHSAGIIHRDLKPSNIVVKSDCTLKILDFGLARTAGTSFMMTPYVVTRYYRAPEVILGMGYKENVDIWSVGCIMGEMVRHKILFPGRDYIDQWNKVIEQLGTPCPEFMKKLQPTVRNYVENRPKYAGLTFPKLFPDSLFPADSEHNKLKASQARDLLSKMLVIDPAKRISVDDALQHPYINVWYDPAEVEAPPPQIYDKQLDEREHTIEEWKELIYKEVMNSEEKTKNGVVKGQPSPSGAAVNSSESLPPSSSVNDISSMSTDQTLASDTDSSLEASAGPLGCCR

[5] = target: Serine/threonine-protein kinase PAK 4 (Homo sapiens) (UniProt O96013); test: Inhibition of PAK4 assessed as residual enzyme activity at 10 uM relative to untreated control
Sequence of Serine/threonine-protein kinase PAK 4 (Homo sapiens) (O96013 whole entry, looked up): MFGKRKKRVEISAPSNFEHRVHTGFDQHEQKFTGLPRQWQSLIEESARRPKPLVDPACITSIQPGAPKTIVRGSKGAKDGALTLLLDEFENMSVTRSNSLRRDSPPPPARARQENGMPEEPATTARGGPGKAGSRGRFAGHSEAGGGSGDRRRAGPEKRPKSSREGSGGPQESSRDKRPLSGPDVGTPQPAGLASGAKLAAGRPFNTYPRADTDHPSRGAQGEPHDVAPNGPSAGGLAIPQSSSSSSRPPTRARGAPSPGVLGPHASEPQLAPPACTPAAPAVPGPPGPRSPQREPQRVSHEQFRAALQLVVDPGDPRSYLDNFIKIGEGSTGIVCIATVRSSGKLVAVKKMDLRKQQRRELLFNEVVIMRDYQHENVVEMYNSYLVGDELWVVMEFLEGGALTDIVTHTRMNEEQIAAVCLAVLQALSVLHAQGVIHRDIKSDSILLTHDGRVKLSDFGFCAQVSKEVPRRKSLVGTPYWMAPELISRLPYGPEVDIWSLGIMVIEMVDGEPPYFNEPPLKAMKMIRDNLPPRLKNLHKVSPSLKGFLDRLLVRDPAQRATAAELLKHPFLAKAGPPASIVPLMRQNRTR
Outline: (§2)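 Radiometric filter-binding assay at 21 °C for 30 min. Mix: 50 mM Tris/HCl pH 7.5, 0.1 mM EGTA, 0.1% 2-mercaptoethanol, 10 mM Mg acetate and [γ-33P]ATP (800 cpm/pmol) at 5 µM. Stopped with orthophosphoric acid and spotted on P81. Compound at 10 µM; activity given as % remaining versus no-inhibitor control, duplicates. Kinases human full-length unless noted.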

[6] = target: Ribosomal protein S6 kinase alpha-5 (Homo sapiens) (UniProt O75582); test: Inhibition of MSK1 assessed as residual enzyme activity at 10 uM relative to untreated control
Sequence of Ribosomal protein S6 kinase alpha-5 (Homo sapiens) (O75582 whole entry, looked up): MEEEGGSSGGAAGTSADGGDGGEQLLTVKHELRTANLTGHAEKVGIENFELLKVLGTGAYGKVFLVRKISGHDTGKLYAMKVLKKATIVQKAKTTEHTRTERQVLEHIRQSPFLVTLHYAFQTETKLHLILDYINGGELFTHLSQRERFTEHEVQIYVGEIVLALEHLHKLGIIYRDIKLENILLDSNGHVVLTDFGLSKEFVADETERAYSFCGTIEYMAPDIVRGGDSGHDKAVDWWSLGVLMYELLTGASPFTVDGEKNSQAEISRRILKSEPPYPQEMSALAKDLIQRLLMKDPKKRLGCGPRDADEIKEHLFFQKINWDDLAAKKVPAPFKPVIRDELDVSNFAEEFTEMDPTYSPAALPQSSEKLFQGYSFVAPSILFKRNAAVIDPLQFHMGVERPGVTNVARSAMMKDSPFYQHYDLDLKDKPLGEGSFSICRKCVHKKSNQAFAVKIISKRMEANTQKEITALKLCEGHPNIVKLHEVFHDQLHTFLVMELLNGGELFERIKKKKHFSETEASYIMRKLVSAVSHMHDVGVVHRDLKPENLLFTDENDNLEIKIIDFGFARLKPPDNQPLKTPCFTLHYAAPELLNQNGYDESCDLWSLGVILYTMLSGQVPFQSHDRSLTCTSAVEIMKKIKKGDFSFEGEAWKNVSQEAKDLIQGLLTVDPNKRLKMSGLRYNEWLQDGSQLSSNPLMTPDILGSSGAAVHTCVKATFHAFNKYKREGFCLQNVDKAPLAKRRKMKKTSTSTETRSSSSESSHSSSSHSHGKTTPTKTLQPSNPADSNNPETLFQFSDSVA

[7] = target: T1, Serine/threonine-protein kinase Sgk1 (Homo sapiens) (UniProt O00141); test: Inhibition of SGK1 assessed as residual enzyme activity at 10 uM relative to untreated control
T1 sequence (whole entry): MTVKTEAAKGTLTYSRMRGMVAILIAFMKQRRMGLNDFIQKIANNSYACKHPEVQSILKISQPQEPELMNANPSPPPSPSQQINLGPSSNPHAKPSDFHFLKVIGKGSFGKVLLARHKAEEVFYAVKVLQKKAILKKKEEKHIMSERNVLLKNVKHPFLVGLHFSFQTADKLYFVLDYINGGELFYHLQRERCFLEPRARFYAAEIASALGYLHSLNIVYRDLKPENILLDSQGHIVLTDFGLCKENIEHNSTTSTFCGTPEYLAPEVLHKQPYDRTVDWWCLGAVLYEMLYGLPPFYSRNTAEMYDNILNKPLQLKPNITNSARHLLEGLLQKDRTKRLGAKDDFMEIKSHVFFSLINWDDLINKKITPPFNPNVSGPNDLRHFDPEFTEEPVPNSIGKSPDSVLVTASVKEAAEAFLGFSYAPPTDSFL
Outline: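 Buffer Tris/HCl pH 7.5, EGTA and 2-mercaptoethanol. 30 min at 21 °C, compound at 10 µM. P81 filter read-out. Residual activity versus control, duplicates.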

[8] = target: SRSF protein kinase 1 (Homo sapiens) (UniProt Q96SB4); test: Inhibition of SRPK1 assessed as residual enzyme activity at 10 uM relative to untreated control
Sequence of SRSF protein kinase 1 (Homo sapiens) (Q96SB4 whole entry): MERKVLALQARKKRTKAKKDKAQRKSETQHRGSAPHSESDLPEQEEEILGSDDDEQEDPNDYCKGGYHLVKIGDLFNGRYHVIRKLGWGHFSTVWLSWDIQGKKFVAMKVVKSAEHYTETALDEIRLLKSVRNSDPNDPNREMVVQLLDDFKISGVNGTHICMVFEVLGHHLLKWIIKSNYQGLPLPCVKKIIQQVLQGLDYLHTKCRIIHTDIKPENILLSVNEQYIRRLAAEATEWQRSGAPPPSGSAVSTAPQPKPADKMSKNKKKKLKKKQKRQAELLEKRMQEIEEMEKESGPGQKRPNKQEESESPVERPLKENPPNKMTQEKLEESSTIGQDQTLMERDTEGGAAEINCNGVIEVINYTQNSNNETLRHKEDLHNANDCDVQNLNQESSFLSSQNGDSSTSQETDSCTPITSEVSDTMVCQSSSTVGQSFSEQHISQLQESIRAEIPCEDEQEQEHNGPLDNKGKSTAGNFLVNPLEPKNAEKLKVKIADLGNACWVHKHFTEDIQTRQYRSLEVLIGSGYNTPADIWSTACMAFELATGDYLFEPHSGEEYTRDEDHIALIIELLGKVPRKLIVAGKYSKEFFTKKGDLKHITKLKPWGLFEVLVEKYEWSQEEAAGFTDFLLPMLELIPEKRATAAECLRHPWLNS

[9] = target: Mitogen-activated protein kinase 3 (Homo sapiens) (UniProt P27361); test: Inhibition of ERK1 assessed as residual enzyme activity at 10 uM relative to untreated control; outline: as §2
Sequence of Mitogen-activated protein kinase 3 (Homo sapiens) (P27361 whole entry): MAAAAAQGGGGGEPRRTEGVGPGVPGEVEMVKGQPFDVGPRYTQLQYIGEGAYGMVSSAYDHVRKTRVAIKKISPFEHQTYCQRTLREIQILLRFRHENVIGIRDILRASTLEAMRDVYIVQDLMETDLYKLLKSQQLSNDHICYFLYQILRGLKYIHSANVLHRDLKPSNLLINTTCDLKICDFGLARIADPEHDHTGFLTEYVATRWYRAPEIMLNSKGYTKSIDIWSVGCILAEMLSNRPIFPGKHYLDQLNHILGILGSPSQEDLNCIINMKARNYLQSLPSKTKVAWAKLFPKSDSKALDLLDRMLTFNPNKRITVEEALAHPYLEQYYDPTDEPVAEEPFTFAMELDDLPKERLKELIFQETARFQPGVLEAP

[10] = target: MAP kinase-activated protein kinase 2 (Homo sapiens) (UniProt P49137); test: Inhibition of MAPKAPK2 assessed as residual enzyme activity at 10 uM relative to untreated control
Sequence of MAP kinase-activated protein kinase 2 (Homo sapiens) (P49137 whole entry, looked up): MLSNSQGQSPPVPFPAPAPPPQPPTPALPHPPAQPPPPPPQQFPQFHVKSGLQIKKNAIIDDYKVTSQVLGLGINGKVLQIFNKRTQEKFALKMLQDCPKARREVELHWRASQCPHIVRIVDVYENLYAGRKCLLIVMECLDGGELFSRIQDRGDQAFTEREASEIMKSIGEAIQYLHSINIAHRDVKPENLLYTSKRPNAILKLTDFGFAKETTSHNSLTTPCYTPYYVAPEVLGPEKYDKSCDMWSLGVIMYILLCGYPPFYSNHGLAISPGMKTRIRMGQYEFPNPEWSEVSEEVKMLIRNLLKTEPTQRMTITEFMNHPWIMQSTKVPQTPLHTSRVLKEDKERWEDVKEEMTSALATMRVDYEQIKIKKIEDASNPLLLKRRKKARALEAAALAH
Outline: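 Kinases of human origin, except CK1δ, which is rat. Run in 50 mM Tris/HCl pH 7.5, 0.1 mM EGTA, 0.1% 2-mercaptoethanol and 10 mM Mg acetate, with [γ-33P]ATP at 20 µM, 30 min at 21 °C. Acid-stopped and captured on P81 filters. Compound tested at 10 µM; residual % of uninhibited control, duplicate determinations.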

[11] = target: Serine/threonine-protein kinase PLK1 (Homo sapiens) (UniProt P53350); test: Inhibition of PLK1 assessed as residual enzyme activity at 10 uM relative to untreated control
Sequence of Serine/threonine-protein kinase PLK1 (Homo sapiens) (P53350 whole entry): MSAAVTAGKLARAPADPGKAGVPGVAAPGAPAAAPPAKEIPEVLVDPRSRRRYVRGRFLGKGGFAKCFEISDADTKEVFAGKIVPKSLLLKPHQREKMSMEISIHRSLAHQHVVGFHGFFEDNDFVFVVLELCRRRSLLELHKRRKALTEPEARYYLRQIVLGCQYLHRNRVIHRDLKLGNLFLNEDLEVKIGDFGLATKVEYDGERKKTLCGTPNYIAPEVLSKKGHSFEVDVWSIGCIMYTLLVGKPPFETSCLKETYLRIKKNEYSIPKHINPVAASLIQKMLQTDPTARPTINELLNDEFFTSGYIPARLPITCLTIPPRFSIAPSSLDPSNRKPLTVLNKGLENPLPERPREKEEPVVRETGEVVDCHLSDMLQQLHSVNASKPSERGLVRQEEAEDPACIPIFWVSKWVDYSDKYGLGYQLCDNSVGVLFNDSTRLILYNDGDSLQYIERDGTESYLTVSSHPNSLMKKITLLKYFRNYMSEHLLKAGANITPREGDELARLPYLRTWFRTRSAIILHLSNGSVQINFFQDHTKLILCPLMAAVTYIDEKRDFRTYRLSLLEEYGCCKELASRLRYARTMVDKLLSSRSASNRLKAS
Outline: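 30 min at 21 °C in the presence of 10 µM inhibitor. Incorporation read after P81 filter capture. Reported as % activity remaining relative to control, duplicates.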

[12] = target: T2, Serine/threonine-protein kinase BRSK2 (Homo sapiens) (UniProt Q8IWQ3); test: Inhibition of BRSK2 assessed as residual enzyme activity at 10 uM relative to untreated control; outline: as §1
T2 sequence (whole entry): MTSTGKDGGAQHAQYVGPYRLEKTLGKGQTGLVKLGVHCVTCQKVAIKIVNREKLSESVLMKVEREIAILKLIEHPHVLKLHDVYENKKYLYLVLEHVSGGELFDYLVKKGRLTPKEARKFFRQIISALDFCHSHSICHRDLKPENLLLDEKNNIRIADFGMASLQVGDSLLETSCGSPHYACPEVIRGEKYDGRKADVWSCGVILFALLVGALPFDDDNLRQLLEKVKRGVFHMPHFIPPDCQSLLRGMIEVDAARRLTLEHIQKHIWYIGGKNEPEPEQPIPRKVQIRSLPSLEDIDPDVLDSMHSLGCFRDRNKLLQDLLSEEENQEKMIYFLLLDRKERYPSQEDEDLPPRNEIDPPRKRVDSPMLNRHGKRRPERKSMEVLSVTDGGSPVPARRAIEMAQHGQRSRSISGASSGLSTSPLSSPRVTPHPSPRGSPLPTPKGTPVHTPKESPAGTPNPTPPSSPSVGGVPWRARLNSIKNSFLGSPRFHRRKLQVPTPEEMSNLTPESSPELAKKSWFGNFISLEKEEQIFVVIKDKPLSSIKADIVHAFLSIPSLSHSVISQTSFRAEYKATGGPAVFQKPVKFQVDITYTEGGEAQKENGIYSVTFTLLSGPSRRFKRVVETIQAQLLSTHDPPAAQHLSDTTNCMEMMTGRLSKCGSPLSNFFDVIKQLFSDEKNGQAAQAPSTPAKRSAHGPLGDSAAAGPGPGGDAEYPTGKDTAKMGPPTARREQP

Sequence of MAP kinase-interacting serine/threonine-protein kinase 1 (Homo sapiens) (Q9BUB5 whole entry, looked up): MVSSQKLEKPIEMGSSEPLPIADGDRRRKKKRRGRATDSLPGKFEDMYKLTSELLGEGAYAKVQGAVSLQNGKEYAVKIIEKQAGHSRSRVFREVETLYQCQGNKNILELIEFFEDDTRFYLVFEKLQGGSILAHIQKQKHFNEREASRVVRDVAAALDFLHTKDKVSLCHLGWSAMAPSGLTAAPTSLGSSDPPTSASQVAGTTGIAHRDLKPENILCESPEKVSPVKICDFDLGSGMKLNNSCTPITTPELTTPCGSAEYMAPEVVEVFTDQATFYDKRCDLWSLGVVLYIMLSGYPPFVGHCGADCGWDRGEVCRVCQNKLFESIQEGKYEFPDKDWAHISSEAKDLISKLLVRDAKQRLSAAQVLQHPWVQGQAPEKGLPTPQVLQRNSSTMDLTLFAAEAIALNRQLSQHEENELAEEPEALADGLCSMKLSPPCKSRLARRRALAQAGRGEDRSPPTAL

| Structure (SMILES) | Activity [1] | Activity [2] | Activity [3] | Activity [4] | Activity [5] | Activity [6] | Activity [7] | Activity [8] | Activity [9] | Activity [10] | Activity [11] | Activity [12] |
| --- | --- | --- | --- | --- | --- | --- | --- | --- | --- | --- | --- | --- |
| c1ccc2c(c1)[nH]c1c2ccc2cc[nH]c21 | 69% | 95% | 90% | 108% | 84% | 90% | 82% | 90% | 108% | 118% | 111% | 58% |
| c1ccc2c(c1)[nH]c1c3cc[nH]c3ccc21 | 101% | 96% | 71% | 111% | 84% | 94% | 102% | 94% | 97% | 95% | 105% | 76% |
| O=Cc1c[nH]c2ccc3c4ccccc4[nH]c3c12 | 106% | 83% | 88% | 96% | 88% | 84% | 105% | 93% | 95% | 95% | 106% | 101% |
| O=Cc1c[nH]c2c1ccc1c3ccccc3[nH]c12 | 27% | 60% | 33% | 113% | 88% | 71% | 64% | 84% | 87% | 84% | 91% | 22% |
